This is an account of results in ChEMBL document CHEMBL3120065, “Antifungal ether diglycosides from Matayba guianensis Aublet” (Bioorg Med Chem Lett, 2014).

One assay has as its system Plasmodium falciparum. Put plainly: Antiplasmodial activity against Plasmodium falciparum assessed as growth inhibition. Format: functional, organism-based.
The subject of the next assay is PBMC. The assay can be described thus: Cytotoxicity against human PBMC assessed as cell viability after 72 hrs by MTT assay. Format: cell-based. An outline of the steps:
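Normal proliferating human peripheral blood mononuclear cells exposed to compound for 72 h; viability read by MTT; result given as IC50.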

A further assay relates to Candida parapsilosis. The assay can be described thus: Antifungal activity against Candida parapsilosis ATCC 22019 assessed as growth inhibition by microdliution method. The format is functional. Particulars: Lodderomyces parapsilosis.
Assay [1] in a line: Selectivity index, ratio of IC50 for human PBMC to MIC for Candida parapsilosis ATCC 22019.

pIC50: −log10 of the molar value. Values after ≈ are worked out from the molar mass of the structure shown.

As to `CCCCCCCCCCCCCCCCO[C@@H]1O[C@H](COC(=O)CCCCCCCCCCCCCCC)[C@@H](O)[C@H](O)[C@H]1O[C@@H]1O[C@@H](C)[C@H](OC(C)=O)[C@@H](OC(C)=O)[C@H]1OC(C)=O`, the IC50 with Plasmodium falciparum came to 4.7 µg/mL (≈ 5.14 µM).
`CCCCCCCCCCCCCCCCO[C@@H]1O[C@H](CO)[C@@H](O)[C@H](O)[C@H]1O[C@@H]1O[C@@H](C)[C@H](OC(C)=O)[C@@H](O)[C@H]1OC(C)=O`: the pIC50 in the assay with PBMC was under 4.40. Besides, in the assay with Candida parapsilosis, the MIC was determined as 6.31 µM.
With `C[C@@H]1[C@H](O)[C@@H](C)/C=C/C=C/C=C/C=C/C=C/C=C/C=C/[C@H](O[C@@H]2O[C@H](C)[C@@H](O)[C@H](N)[C@@H]2O)C[C@@H]2O[C@](O)(C[C@@H](O)C[C@@H](O)[C@H](O)CC[C@@H](O)C[C@@H](O)CC(=O)O[C@H]1C)C[C@H](O)[C@H]2C(=O)O` [AMPHOTERICIN B], the pIC50 in the assay with PBMC is under 5.27. For the same compound, in the assay on Candida parapsilosis, the minimal inhibitory concentration (MIC) worked out at 4.33 µM.
As to `CCCCCCCCCCCCCCCCO[C@@H]1O[C@H](COC(C)=O)[C@@H](OC(C)=O)[C@H](O)[C@H]1O[C@@H]1O[C@@H](C)[C@H](OC(C)=O)[C@@H](OC(C)=O)[C@H]1OC(C)=O`, the IC50 in the assay on Plasmodium falciparum worked out at 7.1 µg/mL (≈ 9.33 µM).
Regarding `CCCCCCCCCCCCCCCCO[C@@H]1O[C@H](CO)[C@@H](O)[C@H](O)[C@H]1O[C@@H]1O[C@@H](C)[C@H](OC(C)=O)[C@@H](OC(C)=O)[C@H]1O`, the “Selectivity Index” value in assay [1] came out at 12.5. Further, in the assay on PBMC, the pIC50 was under 4.40. Moreover, in the assay on Candida parapsilosis, the MIC is 3.15 µM.
`OC(Cn1cncn1)(Cn1cncn1)c1ccc(F)cc1F` [FLUCONAZOLE]: in the assay with PBMC, the pIC50 is under 4.79. Moreover, the MIC in the assay on Candida parapsilosis is 0.2 µM.
`CCC(C)n1ncn(-c2ccc(N3CCN(c4ccc(OCC5COC(Cn6cncn6)(c6ccc(Cl)cc6Cl)O5)cc4)CC3)cc2)c1=O` (stereo not drawn) [ITRACONAZOLE]: the pIC50 in the assay with PBMC was 5.82. In addition, in the assay on Candida parapsilosis, the MIC came out at 0.71 µM.
The matching figures for `CCCCCCCCCCCCCCCCO[C@@H]1O[C@H](CO)[C@@H](O)[C@H](O)[C@H]1O[C@@H]1O[C@@H](C)[C@H](OC(C)=O)[C@@H](OC(C)=O)[C@H]1OC(C)=O`: 4.59 and 189 µM.
For `CCCCCCCCCCCCCCCCO[C@@H]1O[C@H](COC(C)=O)[C@@H](O)[C@H](OC(C)=O)[C@H]1O[C@@H]1O[C@@H](C)[C@H](OC(C)=O)[C@@H](OC(C)=O)[C@H]1OC(C)=O`, the IC50 with Plasmodium falciparum worked out at 13 µg/mL (≈ 17.1 µM).
Consider `COc1cccc2c1C(=O)c1c(O)c3c(c(O)c1C2=O)C[C@@](O)(C(=O)CO)C[C@@H]3O[C@H]1C[C@H](N)[C@H](O)[C@H](C)O1` [DOXORUBICIN], for which the pIC50 with PBMC is 5.77.
In the case of `CCCCCCCCCCCCCCCCO[C@@H]1O[C@H](COC(C)=O)[C@@H](O)[C@H](O)[C@H]1O[C@@H]1O[C@@H](C)[C@H](OC(C)=O)[C@@H](OC(C)=O)[C@H]1OC(C)=O`, in the assay with Plasmodium falciparum, the IC50 was 15.7 µg/mL (≈ 21.8 µM).

The term IC50 denotes the midpoint of a concentration-inhibition curve. The pIC50 is the IC50 on a negative log10 scale, so that one unit is a factor of ten. By MIC is commonly meant the smallest concentration in the dilution series that meets the test's criterion for growth inhibition.
